Data from ChEMBL document CHEMBL4842338, “System-oriented optimization of multi-target 2,6-diaminopurine derivatives: Easily accessible broad-spectrum antivirals active against flaviviruses, influenza virus and SARS-CoV-2” (Eur J Med Chem, 2021).
pIC50: −log10 of the molar value. Calls of active or inactive are those of the source. No cut-off for these calls is given here.

Tests used:
[1] = Inhibition of full length ZIKA virus NS5 RNA dependent RNA polymerase incubated for 10 mins by picogreen staining based fluorescent analysis (Rvb= 1+/-0.2 uM)
[2] = system: Influenza A virus; test: Antiviral activity against Influenza A Puerto Rico/8/34/H1N1 infected in MDCK cells assessed as inhibition of viral replication measured in supernatants of infected cells after 24 hrs by hemagglutination assay; type: functional, organism-based; details: A/Puerto Rico/8/1934(H1N1)
[3] = molecular target: CDK9/cyclin T1 (Homo sapiens, UniProt P50750); test: Inhibition of human full length CDK9/ His-tagged cT1 assessed as residual activity at 5 uM using CDKtide as a substrate in the presence of BSA incubated for 10 mins by scintillation counting analysis relative to control; type: protein-complex assay; details: full length CDK9/His-tagged cyclin T1 complex, probe CDKtide, read-out: Activity
Summary of the method: (§1)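 Compounds at fixed 5 μM; 10–50 ng kinase, substrate and NP-40/BSA per supplementary table, 10 μL at 30 °C for 10 min in low-binding tubes. Reactions spotted on filter, dried, scintillation counted. Mean ± SD of two independent experiments.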

[4] = Selectivity index, ratio of CC50 for MDCK cells to IC50 for Influenza A Puerto Rico/8/34/H1N1 infected in MDCK cells; type: toxicity, cell-based; details: dog, read-out: Selectivity Index
Summary of the method: (§2)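 MDCK or A549 cells (2.5 × 10⁵/well) infected with A/Puerto Rico/8/34 H1N1 for 1 h at 37 °C, then washed. Compound (0.5–20 μM) added in 2% FBS medium for 24 h, with DMSO final ≤0.2%. Virus in supernatants read by hemagglutination. CC₅₀ by MTT (2 × 10⁴ cells/well, same concentrations, 24 h, absorbance 570 nm). SI = CC₅₀/IC₅₀.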

[5] = system: Zika virus; test: Antiviral activity against Zika virus H/PF/2013 infected in pre-seeded Huh-7 cells assessed as inhibition of viral replication incubated for 72 hrs by immunodetection based secondary yield reduction assay; type: functional, organism-based; details: H/PF/2013, Huh-7, 72 h
[6] = Selectivity index, ratio of CC50 for human Huh-7 cells to IC50 for Dengue virus serotype 2 New Guinea C infected in pre-seeded Huh-7 cells assessed as inhibition of viral replication incubated for 72 hrs by immunodetection based secondary yield reduction assay; type: toxicity, cell-based; details: read-out: Selectivity Index
[7] = Selectivity index, ratio of CC50 for human Huh-7 cells to IC50 for Zika virus H/PF/2013 infected in pre-seeded Huh-7 cells assessed as inhibition of viral replication incubated for 72 hrs by immunodetection based secondary yield reduction assay; type: toxicity, cell-based; details: read-out: Selectivity Index
[8] = Inhibition of Dengue virus 2 […] RNA dependent RNA polymerase incubated for 10 mins by picogreen staining based fluorescent analysis (Rvb= 0.27+/-0.03 uM); parameters: species or system dengue virus type 2
[9] = molecular target: PIK3CA (Phosphatidylinositol 4,5-bisphosphate 3-kinase catalytic subunit alpha isoform) (Homo sapiens, UniProt P42336); test: Inhibition of human full length PIK3CA assessed as residual activity at 5 uM using PI:PS (1:3) as a substrate incubated for 10 mins by scintillation counting analysis relative to control; details: full length PIK3CA enzyme, probe PI:PS (1:3), read-out: Activity
Summary of the method: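 Radiometric kinase reaction with 10–50 ng enzyme and compound fixed at 5 μM, 10 μL at 30 °C for 10 min. Reactions spotted on filter and counted by scintillation. Residual activity is the mean ± SD of two independent experiments.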

[10] = molecular target: Src (Proto-oncogene tyrosine-protein kinase Src) (Homo sapiens, UniProt P12931); test: Inhibition of human recombinant N terminal His6 tagged full length Src assessed as residual activity at 5 uM using KVEKIGEGTYGVVYK as a substrate in the presence of NP-40 incubated for 10 mins by scintillation counting analysis relative to control; details: probe KVEKIGEGTYGVVYK, read-out: Activity; summary of the method: as §1
[11] = system: dengue virus type 2; test: Antiviral activity against Dengue virus serotype 2 New Guinea C infected in pre-seeded Huh-7 cells assessed as inhibition of viral replication incubated for 72 hrs by immunodetection based secondary yield reduction assay; type: functional, organism-based; details: Dengue virus, New Guinea C, Huh-7, 72 h; read-out: IC50
[12] = system: A549; test: Cytotoxicity against human A549 cells assessed as reduction in cell viability measured after 24 hrs by MTT assay; type: cell-based; details: a549, 24 h
[13] = molecular target: Abl (Tyrosine-protein kinase ABL1) (Homo sapiens, UniProt P00519); test: Inhibition of human recombinant N terminal His6 tagged Abl (27 to end residue) assessed as residual activity at 5 uM using KKGEAIYAADFA-NH2 as a substrate in the presence of NP-40 incubated for 10 mins by scintillation counting analysis relative to control; details: probe KKGEAIYAADFA-NH2, read-out: Activity; summary of the method: as §1
[14] = Inhibition of DENV NS5-MTase domain using GpppA2'OMe-RNA74 as a substrate incubated for 30 mins by filter binding assay; parameters: species or system dengue virus type 2
Summary of the method: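 MTase (1 μM) incubated with increasing inhibitor in 40 mM Tris-HCl pH 7.5, 5 mM DTT, 10 μM AdoMet ([3H]-labelled), 0.5 μM GpppA2′OMe-RNA74 substrate, 30 °C for 30 min; stopped in ice-cold 100 μM AdoHcy; DEAE filter binding, scintillation counting.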

[15] = molecular target: Fyn (Tyrosine-protein kinase Fyn) (Homo sapiens, UniProt P06241); test: Inhibition of human recombinant N terminal His6 tagged full length Fyn assessed as residual activity at 5 uM using […] as a substrate in the presence of NP-40 incubated for 10 mins by scintillation counting analysis relative to control; details: probe […], read-out: Activity; summary of the method: as §1
[16] = system: MDCK; test: Cytotoxicity against MDCK cells assessed as reduction in cell viability measured after 24 hrs by MTT assay; type: cell-based, Canis lupus familiaris; details: dog, mdck, 24 h
[17] = system: Influenza A virus; test: Antiviral activity against Influenza A Puerto Rico/8/34/H1N1 infected in human A549 cells assessed as inhibition of viral replication after 24 hrs by hemagglutination assay; type: functional, organism-based; details: A/Puerto Rico/8/1934(H1N1), A549, 24 h
[18] = Cytotoxicity against human Huh-7 cells assessed as reduction in cell viability by Celltiter-Glo luminescent cell viability assay; type: cell-based; details: Huh-7 cells
Summary of the method: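 Compound-exposed cells assessed by CellTiter-Glo luminescence versus DMSO control; CC50 from dose-response.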

[19] = Inhibition of full length Dengue virus 2 NS5 RNA dependent RNA polymerase incubated for 10 mins by picogreen staining based fluorescent analysis (Rvb= 0.32+/-0.05 uM); parameters: species or system dengue virus type 2
[20] = Selectivity index, ratio of CC50 for human A549 cells to IC50 for Influenza A Puerto Rico/8/34/H1N1 infected in human A549 cells; type: toxicity, cell-based; details: read-out: Selectivity Index; summary of the method: as §2
[21] = Inhibition of full length ZIKV NS5-MTase domain using 7MeGpppAC4 as a substrate incubated for 30 mins by filter binding assay; parameters: species or system Zika virus
[22] = system: Zika virus; test: Antiviral activity against Zika virus H/PF/2013 infected in pre-seeded Huh-7 cells assessed as inhibition of viral replication incubated for 72 hrs by immunodetection based plaque reduction assay; type: functional, organism-based; details: H/PF/2013, Huh-7, 72 h
[23] = system: dengue virus type 2; test: Antiviral activity against Dengue virus serotype 2 New Guinea C infected in pre-seeded Huh-7 cells assessed as inhibition of viral replication incubated for 72 hrs by immunodetection based direct yield reduction assay; type: functional, organism-based; details: Dengue virus, New Guinea C, Huh-7, 72 h; read-out: IC50
[24] = system: West Nile virus; test: Antiviral activity against West Nile virus lineage 1 (Italy/2009) infected in pre-seeded Huh-7 cells assessed as inhibition of viral replication incubated for 48 hrs by immunodetection based plaque reduction assay; type: functional, organism-based; details: Huh-7, 48 h
[25] = Selectivity index, ratio of CC50 for human Huh-7 cells to IC50 for West Nile virus lineage 1 (Italy/2009) infected in pre-seeded Huh-7 cells assessed as inhibition of viral replication incubated for 48 hrs by immunodetection based plaque reduction assay; type: toxicity, cell-based; details: read-out: Selectivity Index
[26] = system: West Nile virus; test: Antiviral activity against West Nile virus lineage 1 (Italy/2009) infected in pre-seeded Huh-7 cells assessed as inhibition of viral replication incubated for 48 hrs by immunodetection based direct yield reduction assay; type: functional, organism-based; details: West Nile virus, lineage 1 (Italy/2009), Huh-7, 48 h; read-out: IC50
[27] = system: Huh-7; test: Effect on formation of DENV replication complex in human Huh-7 cells assessed as reduction in expression of NS5 at 100 uM measured after 8 to 24 hrs by DAPI staining based confocal microscopy analysis; type: functional, cell-based; details: time 8-24 hrs
Summary of the method: (§3)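 Huh-7 cells (1 × 10⁴) on coverslips infected with DENV-2 (MOI 0.05), treated (100 or 50 μM as listed), fixed in 4% paraformaldehyde at 8, 12, 16, 24 h; anti-NS3/anti-NS5 with Alexa 488/568 secondaries, DAPI; confocal, 5 random fields at 40×; % positive cells; 2-way ANOVA with Dunnett.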

[28] = Selectivity index, ratio of CC50 for human Huh-7 cells to IC50 for Zika virus H/PF/2013 infected in pre-seeded Huh-7 cells assessed as inhibition of viral replication incubated for 72 hrs by immunodetection based plaque reduction assay; type: toxicity, cell-based; details: read-out: Selectivity Index
[29] = Selectivity index, ratio of CC50 for human Huh-7 cells to IC50 for Zika virus H/PF/2013 infected in pre-seeded Huh-7 cells assessed as inhibition of viral replication incubated for 72 hrs by immunodetection based direct yield reduction assay; type: toxicity, cell-based; details: read-out: Selectivity Index
Summary of the method: (§4)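 Direct yield reduction in Huh7 cells (7000/well), infected with 50 TCID₅₀ of DENV or ZIKV, or 25 TCID₅₀ of WNV. Adsorption 1 h at 37 °C, then virus removed and serial compound dilutions added. Incubated 72 h (DENV, ZIKV) or 48 h (WNV). Viral antigen immunodetected on the monolayer. IC₅₀ by non-linear regression, mean of three experiments. SI = CC₅₀ (Huh7, CellTiter-Glo luminescence)/IC₅₀.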

[30] = Selectivity index, ratio of CC50 for human Huh-7 cells to IC50 for Dengue virus serotype 2 New Guinea C infected in pre-seeded Huh-7 cells assessed as inhibition of viral replication incubated for 72 hrs by immunodetection based plaque reduction assay; type: toxicity, cell-based; details: read-out: Selectivity Index
[31] = system: Huh-7; test: Effect on formation of DENV replication complex in human Huh-7 cells assessed as reduction NS3 translocation into cytoplasm at 100 uM measured after 16 to 24 hrs by DAPI staining based confocal microscopy analysis; type: functional, cell-based; details: time 16-24 hrs; summary of the method: as §3
[32] = system: Huh-7; test: Effect on formation of DENV replication complex in human Huh-7 cells assessed as reduction in expression of NS3 at 100 uM measured after 8 to 24 hrs by DAPI staining based confocal microscopy analysis; type: functional, cell-based; details: time 8-24 hrs; summary of the method: as §3
[33] = Selectivity index, ratio of CC50 for human Huh-7 cells to IC50 for West Nile virus lineage 1 (Italy/2009) infected in pre-seeded Huh-7 cells assessed as inhibition of viral replication incubated for 48 hrs by immunodetection based direct yield reduction assay; type: toxicity, cell-based; details: read-out: Selectivity Index; summary of the method: as §4
[34] = system: Huh-7; test: Effect on formation of DENV replication complex in human Huh-7 cells assessed as reduction in NS5 translocation into nucleus at 100 uM measured after 16 to 24 hrs by DAPI staining based confocal microscopy analysis; type: functional, cell-based; details: time 16-24 hrs; summary of the method: as §3
[35] = Selectivity index, ratio of CC50 for human Huh-7 cells to IC50 for Dengue virus serotype 2 New Guinea C infected in pre-seeded Huh-7 cells assessed as inhibition of viral replication incubated for 72 hrs by immunodetection based direct yield reduction assay; type: toxicity, cell-based; details: read-out: Selectivity Index; summary of the method: as §4
[36] = system: Zika virus; test: Antiviral activity against Zika virus H/PF/2013 infected in pre-seeded Huh-7 cells assessed as inhibition of viral replication incubated for 72 hrs by immunodetection based direct yield reduction assay; type: functional, organism-based; details: H/PF/2013, Huh-7, 72 h; summary of the method: as §4

Abl (Tyrosine-protein kinase ABL1), sequence (P00519 whole entry, the tested form may be a part): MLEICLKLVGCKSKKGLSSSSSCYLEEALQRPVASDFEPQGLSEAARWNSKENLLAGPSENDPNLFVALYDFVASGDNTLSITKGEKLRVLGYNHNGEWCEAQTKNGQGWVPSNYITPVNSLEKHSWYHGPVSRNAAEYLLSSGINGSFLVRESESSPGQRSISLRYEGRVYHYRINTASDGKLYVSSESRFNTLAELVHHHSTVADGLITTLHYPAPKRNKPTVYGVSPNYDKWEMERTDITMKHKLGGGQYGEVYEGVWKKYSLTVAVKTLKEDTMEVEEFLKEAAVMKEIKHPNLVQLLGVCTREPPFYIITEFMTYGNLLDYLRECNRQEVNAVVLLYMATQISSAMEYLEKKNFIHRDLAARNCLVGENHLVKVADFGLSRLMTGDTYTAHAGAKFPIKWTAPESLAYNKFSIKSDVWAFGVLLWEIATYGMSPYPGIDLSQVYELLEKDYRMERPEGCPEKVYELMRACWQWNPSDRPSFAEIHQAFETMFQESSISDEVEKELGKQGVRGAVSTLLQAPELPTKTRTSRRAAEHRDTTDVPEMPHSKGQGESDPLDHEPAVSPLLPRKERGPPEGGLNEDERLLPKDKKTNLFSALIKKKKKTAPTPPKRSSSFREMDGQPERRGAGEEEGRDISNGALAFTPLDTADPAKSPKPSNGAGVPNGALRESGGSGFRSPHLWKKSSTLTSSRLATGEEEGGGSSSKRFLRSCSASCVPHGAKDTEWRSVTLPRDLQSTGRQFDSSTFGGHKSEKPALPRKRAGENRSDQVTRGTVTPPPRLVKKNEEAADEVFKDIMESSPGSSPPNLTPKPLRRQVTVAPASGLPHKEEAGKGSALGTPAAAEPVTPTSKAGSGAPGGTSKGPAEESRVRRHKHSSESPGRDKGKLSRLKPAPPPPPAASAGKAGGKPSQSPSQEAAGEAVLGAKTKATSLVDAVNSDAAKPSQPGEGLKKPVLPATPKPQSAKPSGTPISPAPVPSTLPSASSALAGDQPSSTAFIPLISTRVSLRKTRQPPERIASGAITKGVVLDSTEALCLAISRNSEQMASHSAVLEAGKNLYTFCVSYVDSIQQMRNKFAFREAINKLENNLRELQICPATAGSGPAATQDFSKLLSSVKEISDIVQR
Src (Proto-oncogene tyrosine-protein kinase Src), sequence (P12931 2-536 limits assumed): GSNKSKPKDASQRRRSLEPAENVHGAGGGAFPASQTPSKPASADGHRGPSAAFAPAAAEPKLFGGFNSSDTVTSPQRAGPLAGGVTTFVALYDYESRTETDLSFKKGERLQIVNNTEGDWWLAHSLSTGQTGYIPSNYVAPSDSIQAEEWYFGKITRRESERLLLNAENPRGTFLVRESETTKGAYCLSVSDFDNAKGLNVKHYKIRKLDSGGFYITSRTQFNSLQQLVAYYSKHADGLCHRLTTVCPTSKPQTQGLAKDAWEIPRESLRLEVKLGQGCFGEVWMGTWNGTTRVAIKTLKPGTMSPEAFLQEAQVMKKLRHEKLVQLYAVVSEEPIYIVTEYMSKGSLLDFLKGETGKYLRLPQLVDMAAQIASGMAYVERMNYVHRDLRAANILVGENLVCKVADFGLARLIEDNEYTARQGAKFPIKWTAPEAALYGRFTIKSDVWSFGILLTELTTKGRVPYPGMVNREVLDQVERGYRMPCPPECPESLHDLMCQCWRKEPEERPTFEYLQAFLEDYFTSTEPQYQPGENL
Fyn (Tyrosine-protein kinase Fyn), sequence (P06241 whole entry): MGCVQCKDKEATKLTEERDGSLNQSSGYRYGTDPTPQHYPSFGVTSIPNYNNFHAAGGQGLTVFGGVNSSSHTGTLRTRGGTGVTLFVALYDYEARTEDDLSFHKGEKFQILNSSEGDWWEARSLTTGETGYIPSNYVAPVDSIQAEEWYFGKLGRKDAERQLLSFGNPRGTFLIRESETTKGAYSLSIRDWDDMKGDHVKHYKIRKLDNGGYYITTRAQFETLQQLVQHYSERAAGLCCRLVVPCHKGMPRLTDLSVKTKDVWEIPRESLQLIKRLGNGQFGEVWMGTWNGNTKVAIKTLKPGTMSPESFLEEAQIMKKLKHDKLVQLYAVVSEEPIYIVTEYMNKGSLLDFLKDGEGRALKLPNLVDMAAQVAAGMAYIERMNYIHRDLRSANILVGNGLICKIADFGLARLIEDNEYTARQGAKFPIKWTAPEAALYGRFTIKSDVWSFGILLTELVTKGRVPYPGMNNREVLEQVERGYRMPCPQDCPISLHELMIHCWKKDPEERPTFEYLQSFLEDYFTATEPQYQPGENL
CDK9/cyclin T1, sequence (O60563 whole entry): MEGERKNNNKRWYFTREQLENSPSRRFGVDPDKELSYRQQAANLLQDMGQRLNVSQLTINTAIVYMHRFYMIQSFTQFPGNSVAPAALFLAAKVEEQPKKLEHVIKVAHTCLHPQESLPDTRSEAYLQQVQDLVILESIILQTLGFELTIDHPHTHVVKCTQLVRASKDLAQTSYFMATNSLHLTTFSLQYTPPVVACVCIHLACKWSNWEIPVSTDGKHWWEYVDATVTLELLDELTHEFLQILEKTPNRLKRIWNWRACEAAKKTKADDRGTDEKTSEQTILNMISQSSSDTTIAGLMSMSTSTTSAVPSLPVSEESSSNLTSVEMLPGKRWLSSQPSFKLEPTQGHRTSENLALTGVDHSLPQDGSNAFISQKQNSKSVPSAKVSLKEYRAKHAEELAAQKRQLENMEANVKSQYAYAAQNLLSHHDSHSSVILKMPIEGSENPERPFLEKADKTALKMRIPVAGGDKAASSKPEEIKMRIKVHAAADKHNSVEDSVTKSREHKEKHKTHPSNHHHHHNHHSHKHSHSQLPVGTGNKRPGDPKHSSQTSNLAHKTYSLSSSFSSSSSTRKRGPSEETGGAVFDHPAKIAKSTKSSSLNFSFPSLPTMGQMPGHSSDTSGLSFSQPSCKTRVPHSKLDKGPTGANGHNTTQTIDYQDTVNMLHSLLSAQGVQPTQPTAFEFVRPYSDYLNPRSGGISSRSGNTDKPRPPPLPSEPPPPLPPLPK
CDK9/cyclin T1, sequence (P50750 whole entry): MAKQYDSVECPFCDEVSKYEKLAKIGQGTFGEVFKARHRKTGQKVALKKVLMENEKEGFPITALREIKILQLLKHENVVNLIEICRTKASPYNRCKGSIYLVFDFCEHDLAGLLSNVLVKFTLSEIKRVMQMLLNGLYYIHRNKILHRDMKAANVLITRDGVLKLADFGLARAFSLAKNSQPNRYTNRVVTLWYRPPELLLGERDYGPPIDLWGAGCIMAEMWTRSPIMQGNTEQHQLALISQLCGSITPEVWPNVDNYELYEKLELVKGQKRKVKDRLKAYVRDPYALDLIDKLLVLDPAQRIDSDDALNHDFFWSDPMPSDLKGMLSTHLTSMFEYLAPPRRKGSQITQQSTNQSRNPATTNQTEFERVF
PIK3CA (Phosphatidylinositol 4,5-bisphosphate 3-kinase catalytic subunit alpha isoform), sequence (P42336 whole entry, canonical isoform): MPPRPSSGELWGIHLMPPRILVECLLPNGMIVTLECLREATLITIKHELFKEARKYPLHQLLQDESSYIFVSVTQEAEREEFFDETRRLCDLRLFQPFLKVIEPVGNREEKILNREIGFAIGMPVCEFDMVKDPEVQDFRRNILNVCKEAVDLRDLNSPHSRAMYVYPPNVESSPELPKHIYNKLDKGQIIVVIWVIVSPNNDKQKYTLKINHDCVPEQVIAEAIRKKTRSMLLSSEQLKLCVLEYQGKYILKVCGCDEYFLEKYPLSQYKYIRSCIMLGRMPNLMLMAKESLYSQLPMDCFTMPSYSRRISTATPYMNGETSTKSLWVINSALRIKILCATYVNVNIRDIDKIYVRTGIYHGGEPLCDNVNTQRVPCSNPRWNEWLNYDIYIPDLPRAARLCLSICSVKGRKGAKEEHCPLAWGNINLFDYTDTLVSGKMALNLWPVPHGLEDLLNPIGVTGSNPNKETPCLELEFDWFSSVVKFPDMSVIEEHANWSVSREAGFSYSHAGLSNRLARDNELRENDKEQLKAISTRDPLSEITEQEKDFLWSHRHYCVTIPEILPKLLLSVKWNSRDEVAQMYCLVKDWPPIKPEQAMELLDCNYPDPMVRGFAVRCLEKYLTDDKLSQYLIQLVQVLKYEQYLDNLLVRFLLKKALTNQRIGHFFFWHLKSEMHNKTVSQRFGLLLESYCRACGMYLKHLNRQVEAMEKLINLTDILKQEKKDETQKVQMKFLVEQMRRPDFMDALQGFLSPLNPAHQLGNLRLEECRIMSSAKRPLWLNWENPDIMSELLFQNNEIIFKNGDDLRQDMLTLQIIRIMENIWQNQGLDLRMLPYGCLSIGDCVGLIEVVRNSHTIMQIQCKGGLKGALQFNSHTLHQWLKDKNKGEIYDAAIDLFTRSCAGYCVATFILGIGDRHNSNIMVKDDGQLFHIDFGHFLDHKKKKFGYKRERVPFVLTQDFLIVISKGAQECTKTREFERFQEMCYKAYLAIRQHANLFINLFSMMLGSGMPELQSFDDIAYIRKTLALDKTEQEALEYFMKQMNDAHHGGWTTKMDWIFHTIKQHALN

Fc1cccc(Nc2nc(NCCOc3ccccc3)nc3[nH]cnc23)c1
pIC50 [1]: 4.72 | pIC50 [2]: 4.85 | activity at 10 min, 5 µM [3]: 87% | selectivity ratio [4]: 5.5 | pIC50 [5]: 5.54 | selectivity ratio at 72 h [6]: 17 | selectivity ratio at 72 h [7]: 68 | pIC50 [8]: 4.51 | activity at 10 min, 5 µM [9]: 69% | activity at 10 min, 5 µM [10]: 45% | pIC50 [11]: 4.92 | CC50 [12]: 58 µM | activity at 10 min, 5 µM [13]: 54% | IC50 [14]: Not Active | activity at 10 min, 5 µM [15]: > 98% | CC50 [16]: 77 µM | pIC50 [17]: 4.68 | CC50 [18]: 200 µM | pIC50 [19]: < 4.00 | selectivity ratio [20]: 2.8 | IC50 [21]: Not Active

CC(C)OC(=O)[C@H](C)N[P@](=O)(OC[C@H]1O[C@@H](n2ccc(=O)[nH]c2=O)[C@](C)(F)[C@@H]1O)Oc1ccccc1 [SOFOSBUVIR]
pIC50 [22]: 5.70 | pIC50 [23]: 5.34 | pIC50 [24]: 5.92 | selectivity ratio at 48 h [25]: 166 | pIC50 [5]: 5.49 | selectivity ratio at 72 h [6]: 42 | pIC50 [26]: 5.77 | Activity [27]: Active | selectivity ratio at 72 h [28]: 100 | selectivity ratio at 72 h [29]: 74 | selectivity ratio at 72 h [7]: 62 | selectivity ratio at 72 h [30]: 50 | pIC50 [11]: 5.33 | Activity [31]: inactive | Activity [32]: Active | selectivity ratio at 48 h [33]: 117 | Activity [34]: Active | selectivity ratio at 72 h [35]: 43 | CC50 [18]: 200 µM | pIC50 [36]: 5.57
